ChEMBL document CHEMBL4613273, “Discovery of Aryl Formyl Piperidine Derivatives as Potent, Reversible, and Selective Monoacylglycerol Lipase Inhibitors” (J Med Chem, 2020)
Activity calls are given as the source filed them. No cut-off for these calls is given here.

Experiments:
[1] = Stability in mouse liver microsomes assessed as parent compound remaining level at 100 uM pre-incubated for 5 mins before NADPH addition and measured after 60 mins by UPLC-MS/MS analysis; format: ADME, Microsome; conditions: read-out: Stability
Procedure, shortened: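 Liver microsomes from human, mouse and rat were incubated with the compound. Remaining parent compound was followed at several time points up to 60 min and expressed as percent remaining.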

[2] = molecular target: T1, Cannabinoid receptor 2 (Homo sapiens, UniProt P34972); assay: Inhibition of CB2 receptor (unknown origin) expressed in Flpin-CHO cells at 10 uM incubated for 10 mins by Eu-cAMP tracer based cAMP accumulation assay relative to control
[3] = Tmax in Sprague-Dawley rat plasma at 10 mg/kg, ig measured over 1 to 300 mins post dose by LC-MS/MS analysis; format: ADME, organism-based; conditions: po
[4] = Half life in Sprague-Dawley rat plasma at 10 mg/kg, iv measured over 1 to 300 mins post dose by LC-MS/MS analysis; format: ADME, organism-based
[5] = system: Mus musculus; assay: Antidepressant activity in ICR mouse model of reserpine-induced depression assessed as immobility time at 5 mg/kg, ig by forced swim test (reference value: 136.84 +/- 46.69 secs); format: functional
[6] = molecular target: T2, Monoglyceride lipase (Homo sapiens, UniProt Q99685); assay: Inhibition of human recombinant MAGL pre-incubated for 5 mins before MAGL substrate addition and further incubated for 10 mins
T2 sequence (Q99685 whole entry): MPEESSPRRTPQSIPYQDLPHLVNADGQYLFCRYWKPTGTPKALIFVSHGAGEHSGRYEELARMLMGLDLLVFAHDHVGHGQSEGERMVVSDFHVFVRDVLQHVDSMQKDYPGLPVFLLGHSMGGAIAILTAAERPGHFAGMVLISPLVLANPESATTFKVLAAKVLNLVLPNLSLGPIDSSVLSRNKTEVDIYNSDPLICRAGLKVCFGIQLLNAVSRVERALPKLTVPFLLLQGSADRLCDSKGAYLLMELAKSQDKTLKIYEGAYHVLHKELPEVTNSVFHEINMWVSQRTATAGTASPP

[7] = molecular target: T1, Cannabinoid receptor 2; assay: Inhibition of CB2 receptor (unknown origin) expressed in Flpin-CHO cells incubated for 10 mins by Eu-cAMP tracer based cAMP accumulation assay; format: functional, cell-based
[8] = Half life in Sprague-Dawley rat brain at 10 mg/kg, ig measured over 5 to 720 mins post dose by LC-MS/MS analysis
[9] = molecular target: T3, Cannabinoid receptor 1 (Homo sapiens, UniProt P21554); assay: Inhibition of CB1 receptor (unknown origin) expressed in Flpin-CHO cells incubated for 10 mins by Eu-cAMP tracer based cAMP accumulation assay; format: functional, cell-based
[10] = AUC (0 to t) in Sprague-Dawley rat plasma at 10 mg/kg, ig measured over 1 to 300 mins post dose by LC-MS/MS analysis; format: ADME, organism-based; conditions: in vivo, po
[11] = system: Mus musculus; assay: Antidepressant activity in ICR mouse model of reserpine-induced depression assessed as reduction in straight scores at 4 to 16 mg/kg, sc for 6 days followed by reserpine injection 2 hrs after last compound dose and measured after 2 hrs; format: functional, organism-based
Procedure, shortened: (§1)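 In mice, depression was induced with reserpine 4 mg/kg, and the compound was given s.c. at 4, 8 or 16 mg/kg. Controls received phosphate buffer alone. Awakening, finger contact, fear, head touch, autonomous movement, straight and eyelid closure were scored. Data are mean ± SD of 3 independent experiments.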

[12] = Bioavailability (0 to t) in Sprague-Dawley rat plasma at 10 mg/kg, ig measured over 1 to 300 mins post dose by LC-MS/MS analysis
[13] = Cmax in Sprague-Dawley rat plasma at 10 mg/kg, iv measured over 1 to 300 mins post dose by LC-MS/MS analysis; format: ADME, organism-based; design: dose 10 mg/kg, route intravenous
[14] = Bioavailability (0 to infinity) in Sprague-Dawley rat plasma at 10 mg/kg, ig measured over 1 to 300 mins post dose by LC-MS/MS analysis
[15] = system: Mus musculus; assay: Antidepressant activity in ICR mouse model of reserpine-induced depression assessed as reduction in eyelid closure at 4 to 16 mg/kg, sc for 6 days followed by reserpine injection 2 hrs after last compound dose and measured after 2 hrs; format: functional, organism-based; procedure, shortened: as §1
[16] = system: Mus musculus; assay: Antidepressant activity in ICR mouse model of reserpine-induced depression assessed as reduction in finger contact at 4 to 16 mg/kg, sc for 6 days followed by reserpine injection 2 hrs after last compound dose and measured after 2 hrs; format: functional, organism-based; procedure, shortened: as §1
[17] = molecular target: T4, Fatty-acid amide hydrolase 1 (Homo sapiens) (UniProt O00519); assay: Inhibition of human recombinant FAAH at 100 uM pre-incubated for 5 mins before substrate addition and further incubated for 30 mins by fluorescence assay relative to control
T4 sequence (whole entry): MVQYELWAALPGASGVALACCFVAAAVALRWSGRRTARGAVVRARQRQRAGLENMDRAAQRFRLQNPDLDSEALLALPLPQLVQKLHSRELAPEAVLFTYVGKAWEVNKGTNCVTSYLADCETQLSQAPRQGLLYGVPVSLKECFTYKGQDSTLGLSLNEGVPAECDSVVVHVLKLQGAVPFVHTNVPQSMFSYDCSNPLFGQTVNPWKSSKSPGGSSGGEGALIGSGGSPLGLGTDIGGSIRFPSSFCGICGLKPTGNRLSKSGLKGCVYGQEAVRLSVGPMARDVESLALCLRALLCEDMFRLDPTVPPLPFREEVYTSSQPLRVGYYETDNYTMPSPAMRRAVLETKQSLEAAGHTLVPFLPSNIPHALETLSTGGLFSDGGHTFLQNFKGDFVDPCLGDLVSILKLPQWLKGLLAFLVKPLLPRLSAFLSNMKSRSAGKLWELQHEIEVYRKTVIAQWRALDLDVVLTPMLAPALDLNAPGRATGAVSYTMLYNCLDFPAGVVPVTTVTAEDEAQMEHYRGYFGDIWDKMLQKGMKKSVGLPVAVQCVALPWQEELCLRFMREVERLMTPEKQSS

[18] = system: Mus musculus; assay: Antidepressant activity in ICR mouse model of reserpine-induced depression assessed as reduction in awakening at 4 to 16 mg/kg, sc for 6 days followed by reserpine injection 2 hrs after last compound dose and measured after 2 hrs; format: functional, organism-based; procedure, shortened: as §1
[19] = molecular target: T3, Cannabinoid receptor 1; assay: Inhibition of CB1 receptor (unknown origin) expressed in Flpin-CHO cells at 10 uM incubated for 10 mins by Eu-cAMP tracer based cAMP accumulation assay relative to control
[20] = Cmax in Sprague-Dawley rat brain at 10 mg/kg, ig measured over 5 to 720 mins post dose by LC-MS/MS analysis
[21] = Cmax in Sprague-Dawley rat plasma at 10 mg/kg, ig measured over 1 to 300 mins post dose by LC-MS/MS analysis; format: ADME, organism-based; design: dose 10 mg/kg, route […]; conditions: po
[22] = Bioavailability (0 to t) in Sprague-Dawley rat plasma at 10 mg/kg, ig measured over 1 to 300 mins post dose by LC-MS/MS analysis; format: ADME, organism-based; conditions: po

T1 sequence (P34972 whole entry): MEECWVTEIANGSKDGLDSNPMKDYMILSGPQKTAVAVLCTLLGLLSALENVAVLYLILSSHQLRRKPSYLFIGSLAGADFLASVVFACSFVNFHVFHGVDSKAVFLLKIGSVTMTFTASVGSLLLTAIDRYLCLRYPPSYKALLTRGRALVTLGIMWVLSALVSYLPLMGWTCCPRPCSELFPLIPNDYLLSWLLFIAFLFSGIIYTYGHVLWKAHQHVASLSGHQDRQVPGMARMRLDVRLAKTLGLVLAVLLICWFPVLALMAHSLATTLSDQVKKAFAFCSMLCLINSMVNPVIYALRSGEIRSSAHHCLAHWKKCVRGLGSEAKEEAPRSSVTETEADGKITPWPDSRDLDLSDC
T3 sequence (P21554 whole entry): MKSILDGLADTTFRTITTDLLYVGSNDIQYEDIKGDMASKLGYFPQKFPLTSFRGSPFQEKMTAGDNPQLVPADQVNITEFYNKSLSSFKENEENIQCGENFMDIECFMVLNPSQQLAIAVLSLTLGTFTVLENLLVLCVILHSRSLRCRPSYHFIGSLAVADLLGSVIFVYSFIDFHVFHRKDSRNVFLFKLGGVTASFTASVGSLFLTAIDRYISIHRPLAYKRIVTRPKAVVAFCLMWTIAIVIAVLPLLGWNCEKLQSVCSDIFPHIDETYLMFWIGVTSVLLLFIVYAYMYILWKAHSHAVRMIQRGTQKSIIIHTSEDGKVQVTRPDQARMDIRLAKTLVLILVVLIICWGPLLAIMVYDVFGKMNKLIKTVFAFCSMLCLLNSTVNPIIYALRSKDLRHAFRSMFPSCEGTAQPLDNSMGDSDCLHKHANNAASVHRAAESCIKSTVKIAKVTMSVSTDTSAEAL

remaining at 1 h, 100 µM [1]: 57.9% | inhibition [2]: 20.4% | Tmax [3]: 0.567 h | half-life [4]: 1.1 h | IC50 [6]: 0.0147 µM | EC50 [7]: > 10 µM | half-life [8]: 2.44 h | EC50 [9]: > 10 µM | AUCt [10]: 9913.54 µg·min/L | bioavailability [12]: 12.2% | Cmax [13]: 5480 ng/mL | bioavailability [14]: 21.6% | inhibition [17]: 41.3% | inhibition [19]: 29.7% | Cmax [20]: 16.6 ng/mL | Cmax [21]: 83.1 ng/mL | bioavailability [22]: 12.2%
Compound: O=C(Nc1cccc(Cl)c1)C1CCN(C(=O)c2ccc3ccccc3c2)CC1
Time [5]: 89.38 s | Activity [11]: Active | Activity [15]: Active | Activity [16]: Active | Activity [18]: Active
